Test results reported in ChEMBL document CHEMBL5046294, “Rational Design, Chemical Syntheses, and Biological Evaluations of Peripherally Selective Mu Opioid Receptor Ligands as Potential Opioid Induced Constipation Treatment” (J Med Chem, 2022).
Activity calls are given as the source filed them.

What was measured:
[1] = target: Kappa-type opioid receptor (Mus musculus, UniProt P33534); assay: Binding affinity to mouse kappa opioid receptor expressed in CHO cells in presence of U50488 incubated for 1.5 hrs by competitive radioligand binding assay; type: cell-based
How it was run: (§1)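 Competition binding. Membranes (30 μg protein) from CHO cells with mouse MOR or KOR, or human DOR. Incubated with radioligand and varying test concentrations in TME buffer, pH 7.4, 1.5 h at 30 °C. Filtration harvest. Nonspecific binding defined with 5 μM naltrexone (MOR), U50,488 (KOR) or SNC80 (DOR). IC₅₀ by nonlinear regression, converted to Ki by Cheng-Prusoff. Selectivity ratios taken from these Ki values. At least three independent experiments.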

[2] = target: T1, Mu-type opioid receptor (Mus musculus, UniProt P42866); assay: Binding affinity to mouse mu opioid receptor expressed in CHO cells in presence of naltrexone incubated for 1.5 hrs by competitive radioligand binding assay; type: cell-based; how it was run: as §1
[3] = test system: Mus musculus; assay: Antinociceptive activity against Swiss Webster mouse assessed as tail withdrawal latency from warm water by measuring maximum possible effect at 10 mg/kg, sc measured after 20 mins by warm water tail immersion assay; type: functional
How it was run: (§2)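 Male Swiss Webster mice, 5–8 weeks, 25–35 g, 6 per group. Tail immersed (distal third) in water at 56 ± 0.1 °C. Mice included only with baseline latency 2–4 s. Compound 10 mg/kg s.c.; in the challenge arm it was given 5 min before morphine 10 mg/kg s.c. Latency read 20 min after injection, 10-s cutoff. %MPE = (test − control)/(10 − control) × 100. Dunnett-corrected one-way ANOVA.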

[4] = target: Delta-type opioid receptor (Homo sapiens, UniProt P41143); assay: Binding affinity to human delta opioid receptor in presence of SNC80 incubated for 1.5 hrs by competitive radioligand binding assay; how it was run: as §1
[5] = target: T1, Mu-type opioid receptor; assay: Antagonist activity at mouse mu opioid receptor expressed in CHO cell membrane assessed as reduction in DAMGO-induced […]-GTPgammaS binding incubated for 1.5 hrs by liquid scintillation counting method; type: functional, cell membranes
[6] = test system: Mus musculus; assay: Antinociceptive activity against sc dosed Swiss Webster mouse model assessed as effect on morphine induced antinociception by measuring tail withdrawal latency from warm water incubated for 5 mins followed by morphine addition measured after 20 mins by warm water tail immersion assay; type: functional; settings: time 25.0 min; how it was run: as §2
[7] = Selectivity index, ratio of Ki for binding affinity to human delta opioid receptor to Ki for binding affinity to mouse mu opioid receptor; how it was run: as §1
[8] = target: Mu-type opioid receptor (Mus musculus) (UniProt P42866); assay: Antagonist activity at mouse mu opioid receptor expressed in CHO cell membrane assessed as reduction in DAMGO-induced […]-GTPgammaS binding by measuring maximal efficacy incubated for 1.5 hrs by liquid scintillation counting method relative to control; type: functional, cell membranes
How it was run: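 [³⁵S]GTPγS binding. Membranes (10 μg protein) from CHO cells expressing MOR, KOR or DOR. Buffer TME (50 mM Tris, 3 mM MgCl₂, 0.2 mM EGTA, pH 7.4) with 100 mM NaCl, 20 μM GDP and 0.1 nM [³⁵S]GTPγS. Test compound at varying concentrations. Incubation 1.5 h at 30 °C. Nonspecific binding with 20 μM unlabeled GTPγS. Reference full agonist at 3 μM: DAMGO (MOR), U50488H (KOR), SNC80 (DOR). Filtration, then scintillation counting. Duplicates, at least three repeats.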

[9] = species on record: Mus musculus; assay: Selectivity index, ratio of Ki for binding affinity to mouse kappa opioid receptor to Ki for binding affinity to mouse mu opioid receptor; how it was run: as §1
[10] = test system: Mus musculus; assay: Gastroprokinetic activity in Swiss Webster mouse assessed as stimulation of gastrointestinal motility by measuring time required to defecation of red fecal pellet at 10 mg/kg, sc incubated for 5 mins followed by morphine addition at 10 mg/kg and measured after 20 mins by carmine red dye assay; type: functional; settings: time 25 min
How it was run: (§3)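 Male Swiss Webster mice, 5–6 per group, housed singly. Compound or vehicle given s.c. or by oral gavage 5 min before morphine (10 or 5 mg/kg) or vehicle. 20 min after morphine, 0.2 mL of 6% carmine red in 0.5% CMC given orally (time 0). Time to first red pellet recorded, 6-h cutoff. Dunnett-corrected one-way ANOVA.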

[11] = test system: Mus musculus; assay: Gastroprokinetic activity in Swiss Webster mouse assessed as stimulation of gastrointestinal motility by measuring time required to defecation of red fecal pellet at 10 mg/kg, po incubated for 5 mins followed by morphine addition at 10 mg/kg and measured after 20 mins by carmine red dye assay; type: functional; settings: time 25 min; how it was run: as §3
[12] = test system: Mus musculus; assay: Reversal of morphine induced constipation in Swiss Webster mouse at 10 mg/kg, po for 5 mins followed by morphine addition measured after 20 mins by carmine red dye assay relative to control; type: functional; settings: time 25 min; how it was run: as §3

SMILES	Ki [1]	Ki [2]	Activity [3]	Ki [4]	EC50 [5]	Activity [6]	Ratio Ki [7]	Emax [8]	Ratio Ki [9]	Time [10]	Time [11]	Activity [12]	MPE [3]
O=C(N[C@@H]1CC[C@@]2(O)[C@H]3Cc4ccc(O)c5c4[C@@]2(CCN3CC2CC2)[C@H]1O5)c1cc[nH]n1	0.95 nM	0.28 nM	inactive	14.5 nM	1.83 nM	inactive	52	10.9%	3				
O=C(Cc1cnc[nH]1)N[C@@H]1CC[C@@]2(O)[C@H]3Cc4ccc(O)c5c4[C@@]2(CCN3CC2CC2)[C@H]1O5	4.82 nM	0.82 nM	inactive	74.5 nM	4.64 nM	inactive	91	20.9%	6				
O=C(CCc1cn[nH]c1)N[C@@H]1CC[C@@]2(O)[C@H]3Cc4ccc(O)c5c4[C@@]2(CCN3CC2CC2)[C@H]1O5	12.3 nM	0.3 nM	inactive	97.8 nM	4.28 nM	inactive	322	10.7%	40				
O=C(CCc1cnc[nH]1)N[C@H]1CC[C@@]2(O)[C@H]3Cc4ccc(O)c5c4[C@@]2(CCN3CC2CC2)[C@H]1O5	1.21 nM	0.2 nM	inactive	21.5 nM	9.47 nM	inactive	106	25.4%	6				
O=C(CCc1cn[nH]c1)N[C@H]1CC[C@@]2(O)[C@H]3Cc4ccc(O)c5c4[C@@]2(CCN3CC2CC2)[C@H]1O5	39.5 nM	1.09 nM	inactive	91.2 nM	12.3 nM	inactive	83	14.2%	36				
O=C(CCc1ncc[nH]1)N[C@@H]1CC[C@@]2(O)[C@H]3Cc4ccc(O)c5c4[C@@]2(CCN3CC2CC2)[C@H]1O5	0.57 nM	0.57 nM	inactive	55.8 nM	1.24 nM	inactive	99	17.7%	1				
O=C(CCc1cc[nH]n1)N[C@@H]1CC[C@@]2(O)[C@H]3Cc4ccc(O)c5c4[C@@]2(CCN3CC2CC2)[C@H]1O5	2 nM	0.21 nM	inactive	42.2 nM	2.76 nM	inactive	202	13.2%	10				
O=C(N[C@H]1CC[C@@]2(O)[C@H]3Cc4ccc(O)c5c4[C@@]2(CCN3CC2CC2)[C@H]1O5)c1cn[nH]c1	4.7 nM	0.59 nM	inactive	37.5 nM	1.24 nM	inactive	64	23.1%	8				
O=C(Cc1cn[nH]c1)N[C@H]1CC[C@@]2(O)[C@H]3Cc4ccc(O)c5c4[C@@]2(CCN3CC2CC2)[C@H]1O5	104 nM	0.88 nM	inactive	3440 nM	8.17 nM	inactive	3920	28.4%	118	172 min	70 min	39%	
O=C(Cc1ncc[nH]1)N[C@H]1CC[C@@]2(O)[C@H]3Cc4ccc(O)c5c4[C@@]2(CCN3CC2CC2)[C@H]1O5	3.45 nM	0.83 nM		17.7 nM	1.81 nM		21	19.2%	4				36.9%
O=C(Cc1cnc[nH]1)N[C@H]1CC[C@@]2(O)[C@H]3Cc4ccc(O)c5c4[C@@]2(CCN3CC2CC2)[C@H]1O5	3.57 nM	1.34 nM	inactive	79.4 nM	3.61 nM	inactive	59	21%	3				
O=C(Cc1ncc[nH]1)N[C@@H]1CC[C@@]2(O)[C@H]3Cc4ccc(O)c5c4[C@@]2(CCN3CC2CC2)[C@H]1O5	5.17 nM	0.48 nM	inactive	89.8 nM	2.07 nM	inactive	188	23.5%	11				
O=C(Cc1cc[nH]n1)N[C@@H]1CC[C@@]2(O)[C@H]3Cc4ccc(O)c5c4[C@@]2(CCN3CC2CC2)[C@H]1O5	5.05 nM	0.2 nM		36.8 nM	2.5 nM	inactive	186	20.4%	26				39.3%
O=C(CCc1cnc[nH]1)N[C@@H]1CC[C@@]2(O)[C@H]3Cc4ccc(O)c5c4[C@@]2(CCN3CC2CC2)[C@H]1O5	1.8 nM	0.6 nM	inactive	35.5 nM	3.19 nM	inactive	60	15.7%	3				
O=C(N[C@H]1CC[C@@]2(O)[C@H]3Cc4ccc(O)c5c4[C@@]2(CCN3CC2CC2)[C@H]1O5)c1cnc[nH]1	2.76 nM	1.11 nM	inactive	32.5 nM	4.42 nM	inactive	29	20.7%	2				
O=C(N[C@@H]1CC[C@@]2(O)[C@H]3Cc4ccc(O)c5c4[C@@]2(CCN3CC2CC2)[C@H]1O5)c1cn[nH]c1	2.51 nM	0.65 nM	inactive	46.8 nM	1.77 nM	inactive	72	16.3%	4				
O=C(N[C@H]1CC[C@@]2(O)[C@H]3Cc4ccc(O)c5c4[C@@]2(CCN3CC2CC2)[C@H]1O5)c1cc[nH]n1	1.05 nM	0.61 nM	inactive	21.2 nM	2.33 nM	inactive	35	19.6%	2				
O=C(Cc1cn[nH]c1)N[C@@H]1CC[C@@]2(O)[C@H]3Cc4ccc(O)c5c4[C@@]2(CCN3CC2CC2)[C@H]1O5	13.9 nM	0.17 nM	inactive	66.6 nM		inactive	390	22.2%	82	174 min	69 min	40%	
O=C(CCc1cc[nH]n1)N[C@H]1CC[C@@]2(O)[C@H]3Cc4ccc(O)c5c4[C@@]2(CCN3CC2CC2)[C@H]1O5	2.75 nM	0.5 nM	inactive	217 nM	4.22 nM	inactive	433	22.2%	6				
O=C(CCc1ncc[nH]1)N[C@H]1CC[C@@]2(O)[C@H]3Cc4ccc(O)c5c4[C@@]2(CCN3CC2CC2)[C@H]1O5	0.79 nM	0.69 nM	inactive	3.94 nM	4.26 nM	inactive	6	21.7%	1				
